Experimental findings from ChEMBL document CHEMBL4152245, “Design, synthesis and biological evaluation of benzo[cd]indol-2(1H)-ones derivatives as BRD4 inhibitors” (Eur J Med Chem, 2018) are described below.

The target in data set [1] is T1, Bromodomain-containing protein 4 (Homo sapiens, UniProt O60885). The data set is described as follows: Inhibition of His-tagged BRD4 bromodomain-1 (unknown origin) expressed in Escherichia coli BL21(DE3) using SGRGK(Ac)-GG-K(Ac)-GLG-K(Ac)-GGA-K(Ac)-RHRKVGG-K-Biotin as substrate preincubated for 15 mins followed by substrate addition measured after 10 mins by Alphascreen assay. An outline of the steps: (§1)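 His-tagged BRD4_BD1 purified by Ni-NTA, anion exchange and gel filtration, tag retained. Assay buffer: 20 mM HEPES pH 7.4, 0.1% BSA, 0.01% Triton X-100, 1 mM DTT. Protein preincubated with compound 15 min at room temperature, biotinylated tetra-acetyl peptide added for 10 min, then streptavidin donor and nickel chelate acceptor beads for 60 min. Compounds screened at 20 and 5 µM; IC50 from three independent experiments.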

In data set [2] the target is T1, Bromodomain-containing protein 4. Put plainly: Inhibition of His-tagged BRD4 bromodomain-1 (unknown origin) expressed in Escherichia coli BL21(DE3) at 20 uM using SGRGK(Ac)-GG-K(Ac)-GLG-K(Ac)-GGA-K(Ac)-RHRKVGG-K-Biotin as substrate preincubated for 15 mins followed by substrate addition measured after 10 mins by Alphascreen assay relative to control. An outline of the steps: as §1

For data set [3] the target is unchanged. The data set is described as follows: Inhibition of His-tagged BRD4 bromodomain-1 (unknown origin) expressed in Escherichia coli BL21(DE3) at 5 uM using SGRGK(Ac)-GG-K(Ac)-GLG-K(Ac)-GGA-K(Ac)-RHRKVGG-K-Biotin as substrate preincubated for 15 mins followed by substrate addition measured after 10 mins by Alphascreen assay relative to control. In short, it runs like this: as §1

Data set [4] shares this target. Put plainly: Binding affinity to His-tagged BRD4 bromodomain-1 (unknown origin) expressed in Escherichia coli BL21(DE3) assessed as change in melting temperature at 100 uM by SYPRO orange dye based thermal shift assay. In short, it runs like this:
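Buffer of 20 mM HEPES pH 7.4, 100 mM NaCl and 1 mM DTT, with 5× SYPRO Orange and 5 µM BRD4_BD1. Compound at 100 µM or 0.5% DMSO, DMSO matched across wells. Heated at 2.5 °C/min from 25 to 95 °C. Tm compared with the DMSO control.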

Data set [5] has the same target. Put plainly: Inhibition of BRD4 in human MV4-11 cells assessed as downregulation of c-MYC mRNA expression after 6 hrs by RT-PCR analysis. Type of data set: cell-based. An outline of the steps: (§2)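 MV4-11 cells at 5×10⁵/mL treated 6 h with various compound concentrations or DMSO. c-Myc, Bcl-2 and CDK6 transcripts quantified by qRT-PCR, normalized to B2M by the ΔΔCt method.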

Data set [6] has the same target. Put plainly: Inhibition of BRD4 in human MV4-11 cells assessed as downregulation of Bcl2 mRNA expression after 6 hrs by RT-PCR analysis. Type of data set: cell-based. In short, it runs like this:
as §2

Data set [7] has the same target. The data set is described as follows: Inhibition of BRD4 in human MV4-11 cells assessed as downregulation of CDK6 mRNA expression after 6 hrs by RT-PCR analysis. It is filed as cell-based. An outline of the steps: as §2
Data set [8] has the same target. Put plainly: Inhibition of BRD4 in human MV4-11 cells assessed as downregulation of c-MYC protein expression after 6 hrs by Western blot analysis. Type of data set: cell-based. In short, it runs like this:
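MV4-11 cells at 5×10⁵/mL treated 6 h with various compound concentrations or DMSO. Immunoblotted with anti-c-Myc (1:1000, 4 °C overnight), then anti-rabbit secondary (1:10000, 1 h, room temperature).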

Data set [9] has the same target. The data set is described as follows: Inhibition of BRD4 (unknown origin) by Alphascreen assay. In short, it runs like this: as §1
In data set [10] the test system is MV4-11. Put plainly: Antiproliferative activity against human MV4-11 cells after 72 hrs by CellTiter-Glo luminescent assay. The settings on record: MV4-11, 72 h. Type of data set: functional, cell-based. In short, it runs like this: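 MV4-11 cells in RPMI 1640 with 10% FBS and 1% penicillin/streptomycin, seeded at 1×10⁵/mL. Compounds or DMSO added about 1 h later, then incubated 72 h. Viability read by CellTiter-Glo luminescence. Each dilution point run in triplicate, averaged, and fitted for IC50.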

Data set [11] deals with HUVEC. The data set is described as follows: Antiproliferative activity against HUVEC after 72 hrs by CellTiter-Glo luminescent assay. Type of data set: cell-based. The conditions noted are these: human. An outline of the steps: (§3)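 HUV-EC-C, MRC5, RPTEC, A549, MDA-MB-231 and 22Rv1 cells seeded at 3×10⁴/mL and exposed to serially diluted compounds or DMSO. Viability read by CellTiter-Glo luminescence. Each dilution point run in triplicate, averaged, and fitted.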

Data set [12] relates to MRC5. The data set is described as follows: Antiproliferative activity against human MRC5 cells after 72 hrs by CellTiter-Glo luminescent assay. It is filed as cell-based. The conditions noted are these: mrc5, 72 h. In short, it runs like this:
as §3

In data set [13] the test system is RPTEC. The data set is described as follows: Antiproliferative activity against human RPTEC cells after 72 hrs by CellTiter-Glo luminescent assay. Type of data set: cell-based. In short, it runs like this: as §3
In data set [14] the test system is MDA-MB-231. Put plainly: Antiproliferative activity against human MDA-MB-231 cells after 72 hrs by CellTiter-Glo luminescent assay. Type of data set: functional, cell-based. An outline of the steps:
as §3

The test system of data set [15] is A549. The data set is described as follows: Antiproliferative activity against human A549 cells after 72 hrs by CellTiter-Glo luminescent assay. It is filed as functional, cell-based. An outline of the steps: as §3
For data set [16], the system named is CWR22R. The data set is described as follows: Antiproliferative activity against human 22Rv1 cells after 72 hrs by CellTiter-Glo luminescent assay. It is filed as functional, cell-based. In short, it runs like this:
as §3

The test system of data set [17] is MV4-11. Put plainly: Cell cycle arrest in human MV4-11 cells assessed as accumulation at G1-phase after 24 hrs by propidium iodide staining based flow cytometry. Type of data set: functional.
Data set [18] has as its system MV4-11. Put plainly: Cell cycle arrest in human MV4-11 cells assessed as accumulation at G1-phase at 5 uM after 24 hrs by propidium iodide staining based flow cytometry (reference value: 61.39 to 63.23%). Type of data set: functional.
Data set [19] concerns MV4-11. Put plainly: Cell cycle arrest in human MV4-11 cells assessed as accumulation at G2-phase at 5 uM after 24 hrs by propidium iodide staining based flow cytometry (reference value: 7.76 to 8.93%). Type of data set: functional.
Data set [20] has as its system MV4-11. The data set is described as follows: Cell cycle arrest in human MV4-11 cells assessed as accumulation at S-phase at 5 uM after 24 hrs by propidium iodide staining based flow cytometry (reference value: 28.91 to 29.71%). It is filed as functional.
Data set [21] concerns MV4-11. Put plainly: Cell cycle arrest in human MV4-11 cells assessed as accumulation at G1-phase at 10 uM after 24 hrs by propidium iodide staining based flow cytometry (reference value: 61.39 to 63.23%). It is filed as functional.
The test system of data set [22] is MV4-11. Put plainly: Cell cycle arrest in human MV4-11 cells assessed as accumulation at G2-phase at 10 uM after 24 hrs by propidium iodide staining based flow cytometry (reference value: 7.76 to 8.93%). It is filed as functional.
In data set [23] the test system is MV4-11. Put plainly: Cell cycle arrest in human MV4-11 cells assessed as accumulation at S-phase at 10 uM after 24 hrs by propidium iodide staining based flow cytometry (reference value: 28.91 to 29.71%). It is filed as functional.
The test system of data set [24] is MV4-11. Put plainly: Cell cycle arrest in human MV4-11 cells assessed as accumulation at G1-phase at 20 uM after 24 hrs by propidium iodide staining based flow cytometry (reference value: 61.39 to 63.23%). Type of data set: functional.
For data set [25], the system named is MV4-11. Put plainly: Cell cycle arrest in human MV4-11 cells assessed as accumulation at G2-phase at 20 uM after 24 hrs by propidium iodide staining based flow cytometry (reference value: 7.76 to 8.93%). It is filed as functional.
The subject of data set [26] is MV4-11. The data set is described as follows: Cell cycle arrest in human MV4-11 cells assessed as accumulation at S-phase at 20 uM after 24 hrs by propidium iodide staining based flow cytometry (reference value: 28.91 to 29.71%). Type of data set: functional.

Active and inactive are the calls of the source. The calls are words filed in the database; no cut-off is given here.

In turn, `CCN1C(=O)c2cccc3c(S(=O)(=O)N4CCC[C@@H]4C(=O)NN)ccc1c23` yielded an IC50 in data set [1] of 1020 nM. For the same molecule, the inhibition in [2] was 100%; in data set [3] it was 93%; in [5], “Dose-dependent effect”; in data set [6], “Dose-dependent effect”; in data set [7], “Dose-dependent effect”; in data set [8], “Dose-dependent effect”. Besides, the ΔTm in data set [4] is 7.8 °C.
In turn, `CCN1C(=O)c2cccc3c(S(=O)(=O)N4CCC[C@@H]4C(=O)O)ccc1c23` yielded a 50% inhibitory concentration (IC50) in data set [1] of 3020 nM. For the same molecule, the inhibition was 98% in data set [2]; 66% in data set [3]; “Dose-dependent effect” in [5]; “Dose-dependent effect” in [6]; “Dose-dependent effect” in data set [7]; “Dose-dependent effect” in data set [8]. For the same molecule, the ΔTm in [4] was found to be 10.5 °C.
For the molecule `Cc1sc2c(c1C)C(c1ccc(Cl)cc1)=C[C@@H](CC(=O)OC(C)(C)C)c1nnc(C)n1-2`, inhibition in data set [9] was half-maximal at 77 nM (IC50).
Consider `CCN1C(=O)c2cccc3c(S(=O)(=O)N4CCCC4)ccc1c23`, for which the values for the IC50 in [1] and in [10] were 6830 nM and 11700 nM, respectively. Besides, the inhibition in data set [2] is 99%; in data set [3], 59%; in [5], “Dose-dependent effect”; in [6] it was “Dose-dependent effect”; in data set [7], “Dose-dependent effect”; in data set [8] it was “Dose-dependent effect”. In addition, the ΔTm in [4] was 3.4 °C. Moreover, the Activity result in data set [11] was “Non-Toxic”; in data set [12], “Non-Toxic”; in [13], “Non-Toxic”; in data set [17], “Dose-dependent effect”; in data set [18] it was 73%; in [19] it was 5.47%. Moreover, the Activity was 21.52% in data set [20]; 80.04% in [21]; 4% in data set [22]; 15.95% in [23]; 87.22% in data set [24]; 2.9% in [25]. In addition, in data set [26], the Activity is listed as 9.88%. Further, the outcome in [14], in data set [15] and in data set [16] was Active.
Molecule `CCN1C(=O)c2cccc3c(S(=O)(=O)NCCO)ccc1c23` returned an IC50 in data set [1] of 1550 nM. Further, the figures for the inhibition in data set [2] and in data set [3] were 100% and 98%, respectively. The ΔTm in data set [4] was determined as 13.2 °C.
